Test results published in ChEMBL document CHEMBL1155456, “Thiadiazole carbamates: potent inhibitors of lysosomal acid lipase and potential Niemann-Pick type C disease therapeutics” (J Med Chem, 2010).
Activity calls are given as the source filed them.

Tests used:
[1] = molecular target: T1, Lysosomal acid lipase/cholesteryl ester hydrolase (Homo sapiens) (UniProt P38571); assay: Inhibition of human LAL at 10 uM after 30 mins by fluorescence assay
T1 sequence (whole entry): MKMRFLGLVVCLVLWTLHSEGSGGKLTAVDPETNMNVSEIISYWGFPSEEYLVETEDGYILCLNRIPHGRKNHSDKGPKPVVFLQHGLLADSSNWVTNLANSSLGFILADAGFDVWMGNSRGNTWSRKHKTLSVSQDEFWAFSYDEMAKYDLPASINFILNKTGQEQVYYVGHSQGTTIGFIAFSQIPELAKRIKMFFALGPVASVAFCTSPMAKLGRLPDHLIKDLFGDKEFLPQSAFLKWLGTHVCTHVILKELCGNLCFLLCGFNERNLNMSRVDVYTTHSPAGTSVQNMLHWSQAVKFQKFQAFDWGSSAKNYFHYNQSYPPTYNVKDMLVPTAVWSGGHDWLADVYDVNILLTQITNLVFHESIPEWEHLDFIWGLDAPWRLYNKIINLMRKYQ

[2] = Cytotoxicity against human GM05659 cells at 10 uM; format: cell-based
[3] = Cytotoxicity against human GM03123 cells at 10 uM; format: cell-based
[4] = molecular target: T2, Lysosomal acid lipase/cholesteryl ester hydrolase (Homo sapiens, UniProt P38571); assay: Inhibition of human LAL after 30 mins by fluorescence assay
T2 sequence (P38571 whole entry): T1 sequence (whole entry)
Method in brief: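 Purified recombinant human LAL (1 mU/ml final) with threefold serial compound dilutions in 200 mM sodium acetate pH 5.5, 0.02% Tween-20, 30 min at 37 °C. 125 μM (final) 4-methylumbelliferyl oleate in Triton X-100 added; fluorescence (ex 355/em 450) read after 1 h at 37 °C. IC50 from rectangular-hyperbola fit of normalized activity; mean ± SEM of 3 independent experiments.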

[5] = molecular target: T1, Lysosomal acid lipase/cholesteryl ester hydrolase (Homo sapiens); assay: Inhibition of human LAL at 833 nM by fluorescence assay; conditions: TDE = time-dependent effect
Method in brief: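 Purified human LAL pre-incubated with compound at 833 nM for varying times at 37 °C (500 nM final in assay). Reaction started with 125 μM (final) 4-methylumbelliferyl oleate, followed 30 min at 37 °C. Normalized to DMSO control; mean ± SEM of 2 experiments, 12 wells per condition.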

[6] = molecular target: T1, Lysosomal acid lipase/cholesteryl ester hydrolase (Homo sapiens); assay: Inhibition of human LAL assessed as enzyme decarbamoylation rate constant at 10 uM after 30 mins by fluorescence assay
Method in brief: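 Purified human LAL carbamoylated with 10 μM compound for 30 min, then diluted 250× to 40 nM with 125 μM 4-methylumbelliferyl oleate. Run at 37 °C, pH 5.5 acetate buffer with Tween and Triton X-100; fluorescence read every 10 min for 2 h. k3 from linear regression of ln(fraction inhibited) vs time; mean ± SEM of 4 experiments.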

[7] = molecular target: T1, Lysosomal acid lipase/cholesteryl ester hydrolase (Homo sapiens); assay: Inhibition of LAL in human GM05659 cell lysate assessed as reduction in lysosomal storage organelle cholesterol level at 0.1 to 10 uM after 4 days by bicinchoninic acid assay
Method in brief: (§1)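 Human fibroblasts in MEM with 10% FBS, exposed to compound 3–4 days (withdrawal variant: 3 days treatment, then 1 day compound-free). Cells PBS-washed, rinsed in 150 mM sodium acetate pH 5.5, lysed in 1% Triton X-100 for 30 min at 37 °C. 1 mM (final) 4-methylumbelliferyl oleate added; fluorescence activity normalized to protein by bicinchoninic acid assay.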

[8] = molecular target: T1, Lysosomal acid lipase/cholesteryl ester hydrolase (Homo sapiens); assay: Inhibition of LAL in human GM05659 cell lysate assessed as reduction in lysosomal storage organelle cholesterol level at 0.1 to 10 uM treated for 3 days measured after 1 day of compound withdrawal by bicinchoninic acid assay; method in brief: as §1
[9] = molecular target: T1, Lysosomal acid lipase/cholesteryl ester hydrolase (Homo sapiens); assay: Inhibition of LAL in intact human GM03123 cells assessed as reduction in lysosomal storage organelle cholesterol level at 10 uM after 3 days by filipin LSO assay; format: cell-based
Method in brief: (§2)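 Fibroblasts in MEM with 10% FBS treated 3 days, stained with filipin or LipidTOX green, imaged by automated fluorescence microscopy. After background correction, integrated thresholded fluorescence within lysosomal storage organelles was normalized to total cell area defined by low-threshold filipin signal.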

[10] = molecular target: T1, Lysosomal acid lipase/cholesteryl ester hydrolase (Homo sapiens); assay: Inhibition of LAL in intact human GM05659 cells assessed as increase in neutral lipid accumulation in lysosomal storage organelle at 10 uM after 3 days by lipidTox green staining-based fluorescence microscopy; format: cell-based; method in brief: as §2
[11] = molecular target: T1, Lysosomal acid lipase/cholesteryl ester hydrolase (Homo sapiens); assay: Competitive inhibition of human LAL preincubated for 30 mins by Lineweaver-Burke plot analysis
Method in brief: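 Purified recombinant human LAL pre-incubated with inhibitor 30 min at 37 °C; reaction started with 4-methylumbelliferyl oleate at various concentrations, monitored 45 min. Concentrations are final. Lineweaver-Burk plots fitted by linear regression; two independent experiments, 6–8 wells per treated condition.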

Compound | inhibition [1] | Activity [2] | Activity [3] | further results
COC(=O)C(C)c1nsnc1N1CCOCC1 (racemic) | Active | Non-toxic | Non-toxic | –
CN1CCC(OC(=O)Nc2ccc(F)cc2)CC1 | inactive | – | – | –
O=C(Oc1nsnc1N1CCCCCC1)N1CCOCC1 | – | Non-toxic | Non-toxic | IC50 [4]: 0.189 µM; inhibition [5]: tde; Activity [6]: 0.0042 min⁻¹; inhibition [7]: Active
O=C(Oc1nsnc1N1CCCCC1)N1CCCCC1 | – | Non-toxic | Non-toxic | IC50 [4]: 0.152 µM; inhibition [5]: tde; Activity [6]: 0.001 min⁻¹; inhibition [7]: Active; inhibition [8]: Active; inhibition [9]: Active; inhibition [10]: Active
CC(C)(C)OC(=O)Cc1nsnc1N1CCOCC1 | inactive | Non-toxic | Non-toxic | –
O=C(Oc1nsnc1N1CCCCC1)N1CCOCC1 | – | Non-toxic | Non-toxic | IC50 [4]: 0.068 µM; inhibition [11]: Active; inhibition [5]: tde; Activity [6]: 0.003 min⁻¹; inhibition [7]: Active
O=C(Oc1nsnc1N1CCOCC1)N1CCOCC1 | – | Non-toxic | Non-toxic | IC50 [4]: 0.492 µM; inhibition [5]: tde; Activity [6]: 0.0043 min⁻¹; inhibition [7]: Active; inhibition [9]: inactive; inhibition [10]: inactive
NCCCCCCNC(=O)OCc1ccccc1 | inactive | – | – | –
CC(C(=O)c1ccccc1)c1nsnc1N1CCOCC1 (racemic) | inactive | Non-toxic | Non-toxic | –
O=C(Cc1nsnc1N1CCCCC1)N1CCOCC1 | inactive | Non-toxic | Non-toxic | –
O=C(Oc1nsnc1N1CCCC1)N1CCCCC1 | – | Non-toxic | Non-toxic | IC50 [4]: 0.496 µM; Activity [6]: 0.0007 min⁻¹; inhibition [7]: Active; inhibition [8]: Active
Oc1nsnc1N1CCOCC1 | inactive | Non-toxic | Non-toxic | –
Oc1nsnc1N1CCCCC1 | inactive | Non-toxic | Non-toxic | –
COC(=O)C(CCc1ccccc1)c1nsnc1N1CCOCC1 (racemic) | inactive | Non-toxic | Non-toxic | –
COC(N)=O | inactive | – | – | –
CNC(=O)Oc1ccc2c(c1)[C@]1(C)CCN(C)[C@@H]1N2C | inactive | – | – | –
CC(C)(C)C(=O)Cc1nsnc1N1CCOCC1 | inactive | Non-toxic | Non-toxic | –
O=C(Cc1nsnc1N1CCOCC1)N1CCOCC1 | inactive | Non-toxic | Non-toxic | –
O=C(Cc1nsnc1N1CCOCC1)c1ccccc1 | inactive | Non-toxic | Non-toxic | –
O=C(Oc1nsnc1N1CCOCC1)N1CCCCC1 | – | Non-toxic | Non-toxic | IC50 [4]: 0.424 µM; inhibition [5]: tde; Activity [6]: 0.0016 min⁻¹; inhibition [7]: Active
CC(C)(C)OC(=O)Cc1nsnc1N1CCCCC1 | – | Non-toxic | Non-toxic | –
CN(C)C(=O)Oc1cccc([N+](C)(C)C)c1 | inactive | – | – | –
Oc1nsnc1N1CCCCCC1 | inactive | Non-toxic | Non-toxic | –
COc1ccccc1OCC(CO)OC(N)=O (stereo not given) | inactive | – | – | –
Oc1nsnc1N1CCCC1 | inactive | Non-toxic | Non-toxic | –
CCOC(=O)Cc1nsnc1N1CCOCC1 | inactive | Non-toxic | Non-toxic | –
COC(=O)C(C)(C)c1nsnc1N1CCOCC1 | inactive | Non-toxic | Non-toxic | –
O=C(Oc1nsnc1N1CCCCCC1)N1CCCCC1 | – | Non-toxic | Non-toxic | IC50 [4]: 0.3 µM; inhibition [5]: tde; Activity [6]: 0.0013 min⁻¹; inhibition [7]: Active; inhibition [8]: Active
O=C(Oc1nsnc1N1CCCC1)N1CCOCC1 | – | Non-toxic | Non-toxic | IC50 [4]: 0.473 µM; inhibition [5]: tde; Activity [6]: 0.0037 min⁻¹; inhibition [7]: Active
